Assay results reported in ChEMBL document CHEMBL4610072, “Polyacetylenes from Oplopanax horridus and Panax ginseng: Relationship between Structure and PPARγ Activation” (J Nat Prod, 2020).

Experiments:
Type in all cases: cell-based
[1] = biological target: T1, Peroxisome proliferator-activated receptor gamma (Homo sapiens) (UniProt P37231); experiment: Activation of human PPARgamma expressed in HEK293 cells assessed as maximum fold activation at 0.1 to 30 uM incubated for 18 hrs by luciferase reporter assay relative to control
T1 sequence (whole entry): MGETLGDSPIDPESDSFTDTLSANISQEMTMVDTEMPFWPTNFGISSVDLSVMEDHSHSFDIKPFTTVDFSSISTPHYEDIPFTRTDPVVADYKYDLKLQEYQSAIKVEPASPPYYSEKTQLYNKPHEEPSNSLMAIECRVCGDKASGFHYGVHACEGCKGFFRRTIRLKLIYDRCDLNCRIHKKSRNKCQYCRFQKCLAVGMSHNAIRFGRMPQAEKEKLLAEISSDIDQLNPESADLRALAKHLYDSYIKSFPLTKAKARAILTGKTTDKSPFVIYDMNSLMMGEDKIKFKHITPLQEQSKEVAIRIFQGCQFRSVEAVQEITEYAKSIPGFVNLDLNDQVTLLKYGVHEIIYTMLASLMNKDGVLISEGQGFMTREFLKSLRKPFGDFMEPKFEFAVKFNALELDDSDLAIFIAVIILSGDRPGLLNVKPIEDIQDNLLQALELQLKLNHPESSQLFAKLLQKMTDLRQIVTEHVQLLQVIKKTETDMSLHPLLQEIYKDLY

HEK293 [2] = experiment: Cytotoxicity against HEK293 cells assessed as cell viability at 10 uM after 24 hrs by resazurin conversion assay; details: human, hek293, 24 h
Summary of the method: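 HEK293 cells seeded 5 × 10^5 per well, grown overnight, then exposed to 10 μM compound in stripped DMEM for 24 h; vehicle 0.4% DMSO. Wells PBS-washed, then 10 μg/mL resazurin in PBS added for 4 h; conversion read by fluorescence (excitation 535 nm). Viability relative to vehicle; at least three experiments, four technical replicates each.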

HEK293 [3] = experiment: (§1) Cytotoxicity against HEK293 cells assessed as cell viability at 3 uM after 18 hrs by luciferase assay relative to control; details: human, hek293, 18 h, 3 µM
Summary of the method: (§2)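 HEK293 cells calcium-phosphate co-transfected with PPARγ expression plasmid, PPRE-luciferase reporter and pEGFP-N1; 6 h later reseeded at 4 × 10^5/well in DMEM with 5% charcoal-stripped serum and given 3 μM compound for 18 h; vehicle 0.1% DMSO. After lysis, EGFP fluorescence relative to vehicle gave viability; n = 3–4, four technical replicates.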

[4] = as §1; details: human, HEK293 cells; read-out: Activity; summary of the method: as §2

Row | SMILES | Activity (HEK293 [2]) | also measured
1 | C=C[C@@H](O)C#CC#C[C@@H](O)/C=C\CCCCCCC [FALCARINDIOL] | – | Emax [1]: 3.26
2 | CCCCCCC(O)/C=C\[C@H](O)C#CC#C[C@@H](O)CC (some centres undefined) | Non-Toxic | –
3 | C=C[C@H](O)C#CC#C[C@@H](O)/C=C\CCCCCCC | Non-Toxic | Activity (HEK293 [3]): Toxic
4 | OCCCCCCCC/C=C\[C@H](O)C#CC#C[C@@H](O)CCO | Non-Toxic | –
5 | CCCCCCC/C=C\[C@H](O)C#CC#C[C@@H](O)CC [OPLOPANDIOL] | Non-Toxic | –
6 | C=C[C@H](O)C#CC#C[C@@H](O)/C=C\C(O)CCCCCC (some centres undefined) | Non-Toxic | –
7 | CC[C@H](O)C#CC#C[C@@H](O)/C=C\CCCCCCCCOC(C)=O [OPLOPANDIOL ACETATE] | Non-Toxic | –
8 | C=C[C@H](O)C#CC#C[C@@H](O)/C=C\CCCCCCCCO | Non-Toxic | –
9 | CCCCCCC[C@@H]1O[C@@H]1CC#CC#CC(=O)CC | Non-Toxic | –
10 | C=C[C@@H](O)C#CC#C/C=C/[C@@H](O)CCCCCCC | Non-Toxic | –
11 | C=C[C@@H](O)C#CC#CCC1OC1CCCCCCC (some centres undefined) | Non-Toxic | viability at 18 h, 3 µM [4]: > 70%
12 | C=C[C@H](O)C#CC#C[C@@H](O)/C=C\CCCCCCCCOC(C)=O | Non-Toxic | –
13 | C=C[C@@H](O)C#CC#C/C=C/[C@@H](O)CCCCCCCCOC(C)=O | Non-Toxic | –
14 | CCCCCCC[C@H](O)/C=C/C#CC#C[C@H](O)CC | Non-Toxic | –
15 | CC[C@@H](O)C#CC#C/C=C/[C@@H](O)CCCCCCCCO | Non-Toxic | –
16 | CC[C@@H](O)C#CC#C/C=C/[C@@H](O)CCCCCCCCOC(C)=O | Non-Toxic | –
17 | C=CCCCCC[C@@H]1O[C@@H]1CC#CC#CC(=O)CC | Non-Toxic | –
18 | CCCCCCC/C=C\[C@H](O)C#CC#C[C@@H](O)CCO | Non-Toxic | –
19 | CC[C@H](O)C#CC#C[C@@H](O)/C=C\CCCCCCCCO | Non-Toxic | –
20 | C=C[C@@H](O)C#CC#CC/C=C\CCCCCCC | Non-Toxic | viability at 18 h, 3 µM [4]: > 70%
21 | C=C[C@@H](O)C#CC#CC/C=C\CCCCCCCCOC(C)=O | Non-Toxic | viability at 18 h, 3 µM [4]: > 70%
22 | C=C[C@@H](O)C#CC#CC/C=C\CCCCCCCCO | Non-Toxic | viability at 18 h, 3 µM [4]: > 70%
23 | C=C[C@@H](O)C#CC#C/C=C/[C@@H](O)CCCCCCCCO | Non-Toxic | –
24 | CC(=O)OCCCCCCCC/C=C\[C@H](O)C#CC#C[C@@H](O)CCO | Non-Toxic | –
